Experimental data reported in ChEMBL document CHEMBL4145607, “Tamarixetin Exhibits Anti-inflammatory Activity and Prevents Bacterial Sepsis by Increasing IL-10 Production” (J Nat Prod, 2018).
Active and inactive are the calls of the source. The rule behind the calls is not given here.

What was measured:
BMDC [1] = assay: Inhibition of LPS-induced immune response in C57BL/6 mouse BMDC assessed as reduction in IL-6 secretion up to 25 uM pretreated for 30 mins followed by LPS-challenge measured after 6 hrs by ELISA; format: functional, cell-based
How it was run: (§1)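 Mouse BMDCs (female C57BL/6 bone marrow, GM-CSF-derived, ≥90% CD11c+ on day 7) pretreated 30 min with graded compound concentrations, then stimulated with LPS 50 ng/mL for 6 h. Supernatant TNF-α, IL-6, IL-10 and IL-12p70 quantified by sandwich ELISA. Mean ± SEM vs LPS-only cells; experiments repeated at least three times.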

BMDC [2] = assay: Inhibition of Escherichia coli DH5alpha infection-induced immune response in C57BL/6 mouse BMDC assessed as reduction in IL-12p70 secretion at 25 uM pretreated for 60 to 120 mins followed by Escherichia coli DH5alpha infection for 6 hrs by ELISA; format: functional, cell-based
How it was run: (§2)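 C57BL/6 BMDCs received 25 μM compound and E. coli DH5α, 3 × 10^6 CFU·mL−1. Schedules were: compound 30 min before a 6 h infection; co-addition for 6 h; or compound for 30, 60, 90 or 120 min plus 6 h infection. Supernatant TNF-α, IL-6, IL-10 and IL-12p70 were measured by ELISA. At least three experiments in triplicate.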

BMDC [3] = assay: Inhibition of Escherichia coli K1 infection-induced immune response in C57BL/6 mouse BMDC assessed as reduction in IL-6 secretion at 25 uM pretreated for 30 mins followed by Escherichia coli K1 infection for 6 hrs by ELISA; format: functional, cell-based
How it was run: (§3)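 BMDCs from C57BL/6 mice were given 25 μM compound and E. coli K1, […]. Timing was: compound 30 min before a 6 h infection; cotreatment for 6 h; or compound for 30–120 min with 6 h infection. Supernatant cytokines (TNF-α, IL-6, IL-10, IL-12p70) were measured by ELISA. At least three experiments in triplicate.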

BMDC [4] = assay: Inhibition of LPS-induced immune response in C57BL/6 mouse BMDC assessed as reduction in IL-12p70 secretion up to 25 uM pretreated for 30 mins followed by LPS-challenge measured after 6 hrs by ELISA; format: functional, cell-based; how it was run: as §1
Mus musculus = assay: Antiinflammatory activity in Balb/c mouse model of LPS-induced endotoxemia assessed as reduction in serum AST level at 1 mg/kg, ip pretreated for 1 hr followed by LPS-challenge measured after 12 hrs by ELISA; format: functional, organism-based
How it was run: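 In BALB/c mice, 1 mg·kg−1 i.p. was given 1 h before LPS 10 mg·kg−1 i.p. After 12 h, serum AST, ALT and BUN were measured by ELISA. Means ± SEM.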

BMDC [5] = assay: Inhibition of LPS-induced immune response in C57BL/6 mouse BMDC assessed as reduction in IL-12p70 secretion at 25 uM treated 6 hrs post LPS-challenge measured after 30 mins by ELISA; format: functional, cell-based
How it was run: (§4)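 Bone marrow DCs from 6-week-old female C57BL/6 mice, RBC-lysed, cultured in RPMI-1640/10% FBS with 10 ng/mL rmGM-CSF, 37 °C, 5% CO2. Cells given LPS 50 ng/mL for 6 h, then 25 μM compound added for 30, 60, 90 or 120 min. Supernatant TNF-α, IL-6, IL-10, IL-12p70 measured by sandwich ELISA. Mean ± SEM, compared with LPS-only DCs.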

BMDC [6] = assay: Inhibition of Escherichia coli K1 infection-induced immune response in C57BL/6 mouse BMDC assessed as increase in IL10 secretion at 25 uM pretreated for 30 mins followed by Escherichia coli K1 infection for 6 hrs by ELISA; format: functional, cell-based; how it was run: as §3
BMDC [7] = assay: Inhibition of LPS-induced immune response in C57BL/6 mouse BMDC assessed as increase in IL10 secretion at 25 uM treated 6 hrs post LPS-challenge measured after 30 mins by ELISA; format: functional, cell-based; how it was run: as §4
BMDC [8] = assay: Inhibition of LPS-induced immune response in C57BL/6 mouse BMDC assessed as reduction in IL-6 secretion at 25 uM treated 6 hrs post LPS-challenge measured after 30 mins by ELISA; format: functional, cell-based; how it was run: as §4
[9] = target: T1, Toll-like receptor 4 (Mus musculus) (UniProt Q9QUK6); assay: Inhibition of LPS-induced TLR4 activation in C57BL/6 mouse BMDC assessed as reduction in COX2 expression at 25 uM pretreated for 30 mins followed by LPS-challenge measured after 15 to 90 mins by Western blot analysis; format: cell-based
T1 sequence (whole entry): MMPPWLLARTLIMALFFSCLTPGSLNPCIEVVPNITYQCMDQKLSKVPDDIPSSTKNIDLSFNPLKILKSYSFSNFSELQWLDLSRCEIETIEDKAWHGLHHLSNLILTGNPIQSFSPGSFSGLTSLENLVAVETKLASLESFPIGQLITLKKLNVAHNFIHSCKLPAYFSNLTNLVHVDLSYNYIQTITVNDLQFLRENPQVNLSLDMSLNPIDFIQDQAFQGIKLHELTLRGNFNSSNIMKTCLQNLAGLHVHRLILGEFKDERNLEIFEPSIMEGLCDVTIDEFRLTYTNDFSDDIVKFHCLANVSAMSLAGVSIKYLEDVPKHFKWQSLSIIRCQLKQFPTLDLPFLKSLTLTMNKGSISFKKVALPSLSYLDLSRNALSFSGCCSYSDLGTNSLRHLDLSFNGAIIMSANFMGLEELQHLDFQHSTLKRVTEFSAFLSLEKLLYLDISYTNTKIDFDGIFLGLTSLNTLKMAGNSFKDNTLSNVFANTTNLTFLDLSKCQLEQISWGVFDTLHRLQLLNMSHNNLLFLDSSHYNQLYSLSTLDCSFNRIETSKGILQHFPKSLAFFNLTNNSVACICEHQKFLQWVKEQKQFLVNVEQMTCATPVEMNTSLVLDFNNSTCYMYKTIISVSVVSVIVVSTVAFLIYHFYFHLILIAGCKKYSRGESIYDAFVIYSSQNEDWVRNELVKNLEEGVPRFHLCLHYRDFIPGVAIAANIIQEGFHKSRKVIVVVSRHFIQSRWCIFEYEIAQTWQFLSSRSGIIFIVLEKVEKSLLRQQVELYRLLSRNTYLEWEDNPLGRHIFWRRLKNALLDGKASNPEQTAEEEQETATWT
How it was run: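 BMDCs were pretreated 30 min with 25 μM compound, then stimulated with LPS 50 ng·mL−1 for the indicated times. Lysates (25 μg protein) were run on 10% SDS-PAGE and immunoblotted for phospho/total ERK, JNK, p38 and Akt, plus COX-2, IκBα and α-tubulin, with ECL detection. Representative of three experiments.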

BMDC [10] = assay: Inhibition of Escherichia coli K1 infection-induced immune response in C57BL/6 mouse BMDC assessed as reduction in IL-12p70 secretion at 25 uM pretreated for 30 mins followed by Escherichia coli K1 infection for 6 hrs by ELISA; format: functional, cell-based; how it was run: as §3
BMDC [11] = assay: Inhibition of Escherichia coli DH5alpha infection-induced immune response in C57BL/6 mouse BMDC assessed as increase in IL10 secretion at 25 uM pretreated for 30 mins followed by Escherichia coli DH5alpha infection for 6 hrs by ELISA; format: functional, cell-based; how it was run: as §2

COc1ccc(-c2oc3cc(O)cc(O)c3c(=O)c2O)cc1O [TAMARIXETIN]
inhibition (BMDC [1]): Active | inhibition (BMDC [2]): inactive | inhibition (BMDC [3]): Active | inhibition (BMDC [4]): Active | Activity (Mus musculus): Active | inhibition (BMDC [5]): Active | inhibition (BMDC [6]): Active | inhibition (BMDC [7]): Active | inhibition (BMDC [8]): Active | inhibition [9]: Active | inhibition (BMDC [10]): Active | inhibition (BMDC [11]): Active
